From ChEMBL document CHEMBL4765317, “Novel bacterial topoisomerase inhibitors derived from isomannide” (Eur J Med Chem, 2020) come the findings set out here.

In experiment [1] the test system is Staphylococcus aureus. The experiment is described as follows: Antibacterial activity against Staphylococcus aureus ATCC 29213 assessed as reduction in bacterial growth by CLSI based broth microdilution method. It counts as functional. In general terms: Dilution methods test growth across graded concentrations, often in twofold steps.
Experiment [2] concerns Staphylococcus aureus. As to the kind of experiment: Antibacterial activity against Staphylococcus aureus USA300 assessed as reduction in bacterial growth by CLSI based broth microdilution method. It counts as functional.
For experiment [3], the system named is Staphylococcus aureus. As to the kind of experiment: Antibacterial activity against cystic fibrosis patient isolate Staphylococcus aureus assessed as reduction in bacterial growth by CLSI based broth microdilution method. In kind it is functional.
Experiment [4] in a line: Inhibition of Staphylococcus aureus topoisomerase IV using kDNA as substrate incubated for 30 mins by gel electrophoresis analysis.
Experiment [5] deals with Staphylococcus aureus. The experiment is described as follows: Selectivity index, ratio of IC50 for inhibition of Staphylococcus aureus topoisomerase IV to IC50 for inhibition of Staphylococcus aureus DNA gyrase. The essentials: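 Ratio of S. aureus TopoIV IC50 to S. aureus DNA gyrase IC50, both from gel-based assays. TopoIV read-out was inhibition of decatenation; gyrase read-out was inhibition of supercoiling.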

The test system of experiment [6] is Staphylococcus aureus. As to the kind of experiment: Antibacterial activity against Staphylococcus aureus 3527 assessed as reduction in bacterial growth by CLSI based broth microdilution method. It counts as functional. The method, boiled down: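 Host is a multidrug-resistant MRSA clinical isolate (formerly 1095), the parent of an isogenic D83N gyrase mutant. MIC was read by CLSI broth microdilution and reported in µg/mL.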

In experiment [7] the test system is Staphylococcus aureus. As to the kind of experiment: Antibacterial activity against Staphylococcus aureus harboring DNA gyrase D83N mutant assessed as reduction in bacterial growth by CLSI based broth microdilution method. It counts as functional. The essentials: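 MIC against an isogenic NBTI-resistant daughter strain carrying a D83N substitution in DNA gyrase, originally selected under NBTI pressure from multidrug-resistant MRSA isolate 3527. CLSI broth microdilution was used, with values in µg/mL.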

Experiment [8] concerns Staphylococcus aureus. As to the kind of experiment: Selectivity index, fold shift in MIC between parent and mutant. In kind it is functional. The essentials: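 MICs by CLSI broth microdilution in µg/mL against multidrug-resistant MRSA isolate 3527 (formerly 1095) and its isogenic NBTI-resistant daughter strain carrying a gyrase D83N substitution. Value is the fold shift in MIC between parent and mutant.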

The nature of experiment [9]: Inhibition of Staphylococcus aureus DNA gyrase using relaxed pBR322 DNA as substrate incubated for 30 mins by agarose gel electrophoresis method.
In experiment [10] the target is Voltage-gated inwardly rectifying potassium channel KCNH2 (Homo sapiens, UniProt Q12809). As to the kind of experiment: Inhibition of human ERG.
For experiment [11], the system named is Staphylococcus aureus. As to the kind of experiment: Antibacterial activity against methicillin-resistant Staphylococcus aureus DRL-3161 assessed as reduction in bacterial growth by CLSI based broth microdilution method. In kind it is functional.
Another experiment concerns Streptococcus pyogenes. As to the kind of experiment: Antibacterial activity against Streptococcus pyogenes LSI-1235 assessed as reduction in bacterial growth by CLSI based broth microdilution method. In kind it is functional.
Experiment [12] has as its system Streptococcus pneumoniae. The experiment is described as follows: Antibacterial activity against penicillin-susceptible Streptococcus pneumoniae LSI-4234 assessed as reduction in bacterial growth by CLSI based broth microdilution method. In kind it is functional.
Experiment [13] has as its system Streptococcus pneumoniae. As to the kind of experiment: Antibacterial activity against penicillin-resistant Streptococcus pneumoniae LSI-4246 assessed as reduction in bacterial growth by CLSI based broth microdilution method. In kind it is functional.
Experiment [14] has as its system Enterococcus faecium. The experiment is described as follows: Antibacterial activity against Vancomycin-susceptible Enterococcus faecium DRL-4193 assessed as reduction in bacterial growth by CLSI based broth microdilution method. It counts as functional.
The test system of experiment [15] is Enterococcus faecium. The experiment is described as follows: Antibacterial activity against Vancomycin-resistant Enterococcus faecium LSI-3340 assessed as reduction in bacterial growth by CLSI based broth microdilution method. In kind it is functional.
The next experiment has as its system Enterococcus faecalis. As to the kind of experiment: Antibacterial activity against Enterococcus faecalis ATCC 29212 assessed as reduction in bacterial growth by CLSI based broth microdilution method. In kind it is functional.

Converted amounts (≈) assume the structure as drawn. Some results are limits rather than exact numbers.

Chain of Voltage-gated inwardly rectifying potassium channel KCNH2 (Q12809 whole entry): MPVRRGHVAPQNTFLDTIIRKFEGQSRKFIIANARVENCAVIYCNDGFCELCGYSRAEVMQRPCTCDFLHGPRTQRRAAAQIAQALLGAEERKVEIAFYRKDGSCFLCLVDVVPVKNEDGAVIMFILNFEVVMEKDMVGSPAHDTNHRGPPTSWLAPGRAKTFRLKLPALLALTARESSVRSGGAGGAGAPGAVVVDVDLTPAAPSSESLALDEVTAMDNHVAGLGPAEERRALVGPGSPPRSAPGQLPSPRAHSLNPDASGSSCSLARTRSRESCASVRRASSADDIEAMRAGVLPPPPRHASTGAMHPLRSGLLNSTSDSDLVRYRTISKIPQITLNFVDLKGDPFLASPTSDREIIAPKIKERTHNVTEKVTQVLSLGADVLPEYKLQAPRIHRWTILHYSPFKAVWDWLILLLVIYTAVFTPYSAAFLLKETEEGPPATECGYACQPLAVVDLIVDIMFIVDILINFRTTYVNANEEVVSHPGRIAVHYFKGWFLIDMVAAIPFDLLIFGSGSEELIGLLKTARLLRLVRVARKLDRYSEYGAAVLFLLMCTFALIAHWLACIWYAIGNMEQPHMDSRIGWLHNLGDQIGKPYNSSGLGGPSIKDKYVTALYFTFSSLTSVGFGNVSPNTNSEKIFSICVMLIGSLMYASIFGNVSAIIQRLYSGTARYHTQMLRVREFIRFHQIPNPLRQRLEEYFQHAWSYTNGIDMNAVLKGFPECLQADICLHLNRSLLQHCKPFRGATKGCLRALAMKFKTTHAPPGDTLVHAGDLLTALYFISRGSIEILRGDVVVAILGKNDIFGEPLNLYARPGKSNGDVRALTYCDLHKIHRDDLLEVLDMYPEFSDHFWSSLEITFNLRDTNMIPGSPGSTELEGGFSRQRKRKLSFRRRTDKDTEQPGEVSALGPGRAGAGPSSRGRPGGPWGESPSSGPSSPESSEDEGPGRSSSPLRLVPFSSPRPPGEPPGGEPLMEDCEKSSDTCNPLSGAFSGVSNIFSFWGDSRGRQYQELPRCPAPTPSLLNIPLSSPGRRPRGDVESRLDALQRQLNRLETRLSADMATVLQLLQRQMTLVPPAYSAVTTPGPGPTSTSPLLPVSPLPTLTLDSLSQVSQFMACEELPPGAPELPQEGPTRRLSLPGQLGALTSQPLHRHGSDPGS

In the case of `COc1ccc2ncc(F)c(CC[C@@]3(O)CO[C@@H]4[C@@H](NCc5ccc(C)cc5)CO[C@@H]43)c2n1`, the MIC (in general, the smallest concentration in the dilution series that meets the test's criterion for growth inhibition) with Staphylococcus aureus [1] was 1 µg/mL (≈ 2.21 µM); in the experiment on Staphylococcus aureus [2], 2 µg/mL (≈ 4.41 µM); in the experiment with Staphylococcus aureus [3] it was 2 µg/mL (≈ 4.41 µM); in the experiment with Staphylococcus aureus [6] it was 2 µg/mL (≈ 4.41 µM); with Staphylococcus aureus [7], 16 µg/mL (≈ 35.3 µM). For the same compound, the values for the IC50 in experiment [4] (read-out: IC50) and in experiment [9] were 7500 nM and 180 nM, respectively. In addition, the Ratio IC50 in the experiment with Staphylococcus aureus [5] was 42. The Ratio in the experiment on Staphylococcus aureus [8] stood at 8.
As to `COc1ccc2ncc(F)c(CC[C@@]3(O)CO[C@@H]4[C@@H](NCc5ccc(Cl)c(Cl)c5)CO[C@@H]43)c2n1`, the MIC in the experiment on Staphylococcus aureus [1] was ≤ 0.25 µg/mL; with Staphylococcus aureus [2], 0.5 µg/mL (≈ 0.984 µM); with Staphylococcus aureus [3], 0.5 µg/mL (≈ 0.984 µM); with Staphylococcus aureus [6], 0.25 µg/mL (≈ 0.492 µM); with Staphylococcus aureus [7], 4 µg/mL (≈ 7.87 µM). Moreover, the results for the IC50 in experiment [4] (read-out: IC50) and in [9] were 2900 nM and 200 nM, respectively.
As to `COc1ccc2nccc(CC[C@@]3(O)CO[C@@H]4[C@@H](NCc5ccc(C)cc5)CO[C@@H]43)c2c1`, the MIC in the experiment on Staphylococcus aureus [1], with Staphylococcus aureus [2] and in the experiment on Staphylococcus aureus [3] was > 8 µg/mL each time.
Turning to `COc1ccc2ncc(F)c(CC[C@]3(O)CC[C@H](NCc4ccc(Cl)c(Cl)c4)CC3)c2n1`, the IC50 (in general, the point on the concentration scale where inhibition reaches its midpoint) in experiment [10] stood at 3800 nM.
On to `COc1ccc2nccc(CC[C@@]3(O)CO[C@@H]4[C@@H](NCc5ccccc5)CO[C@@H]43)c2c1`, for which the MIC in the experiment on Staphylococcus aureus [1], in the experiment on Staphylococcus aureus [2] and with Staphylococcus aureus [3] was > 8 µg/mL each time.
As to `COc1ccc2ncc(F)c(CC[C@@]3(O)CO[C@@H]4[C@@H](NCc5ccc6c(n5)NC(=O)CO6)CO[C@@H]43)c2n1`, the MIC in the experiment on Staphylococcus aureus [1] was determined as 2 µg/mL (≈ 3.91 µM); in the experiment on Staphylococcus aureus [2], 1 µg/mL (≈ 1.95 µM); with Staphylococcus aureus [3], 2 µg/mL (≈ 3.91 µM); in the experiment with Staphylococcus aureus [6], 1 µg/mL (≈ 1.95 µM); in the experiment on Staphylococcus aureus [7], 8 µg/mL (≈ 15.6 µM). For the same compound, the values for the concentration for half-maximal inhibition (IC50) entry in [4], in [10] and in experiment [9] were “Not Active”, 12000 nM and 540 nM, respectively. In the experiment with Staphylococcus aureus [8], the Ratio amounted to 8.
`COc1ccc2ncc(F)c(CC[C@H]3OC[C@H](NCc4ccc(Cl)c(Cl)c4)CO3)c2n1` gave an IC50 in experiment [10] of 7900 nM.
For the compound `COc1ccc2ncc(F)c(CC[C@]3(O)CC[C@@H](NCc4ccc5c(c4)OCCO5)CC3)c2n1`, the half-maximal inhibitory concentration (IC50) in experiment [10] came out at 2200 nM.
On to `COc1ccc2nccc(CC[C@@]3(O)CO[C@@H]4[C@@H](NCc5ccc6c(c5)OCCO6)CO[C@@H]43)c2c1`, for which the minimal inhibitory concentration (MIC) in the experiment with Staphylococcus aureus [1], in the experiment on Staphylococcus aureus [2] and with Staphylococcus aureus [3] was 16 µg/mL (≈ 33.4 µM) in each case.
In the case of `COc1ccc2ncc(F)c(CC[C@H]3OC[C@H](NCc4ccc5c(c4)OCCO5)CO3)c2n1`, the MIC is < 0.25 µg/mL with Staphylococcus aureus [1]; 0.125 µg/mL (≈ 0.274 µM) in the experiment with Staphylococcus aureus [2]; 0.25 µg/mL (≈ 0.549 µM) in the experiment with Staphylococcus aureus [3]; ≤ 0.06 µg/mL in the experiment on Staphylococcus aureus [11]; ≤ 0.06 µg/mL in the experiment with Streptococcus pyogenes; 0.25 µg/mL (≈ 0.549 µM) in the experiment with Streptococcus pneumoniae [12]. In addition, the minimum inhibitory concentration (MIC) in the experiment on Streptococcus pneumoniae [13] is ≤ 0.06 µg/mL; in the experiment with Enterococcus faecium [14] it was 0.12 µg/mL (≈ 0.263 µM); in the experiment with Enterococcus faecium [15] it was 0.12 µg/mL (≈ 0.263 µM); in the experiment on Enterococcus faecalis it was 0.5 µg/mL (≈ 1.1 µM); in the experiment on Staphylococcus aureus [6] it was ≤ 0.25 µg/mL; in the experiment with Staphylococcus aureus [7] it was 4 µg/mL (≈ 8.78 µM). Moreover, the half-maximal inhibitory concentration (IC50) in experiment [4] (read-out: IC50) was found to be 1000 nM; in experiment [10] it was 8000 nM; in experiment [9] it was 30 nM. In the experiment on Staphylococcus aureus [5], the Ratio IC50 came out at 33. For the same compound, the Ratio with Staphylococcus aureus [8] was > 16.
The compound `COc1ccc2ncc(F)c(CC[C@H]3OC[C@H](NCc4cc5c(cn4)OCCO5)CO3)c2n1` registered a half-maximal inhibitory concentration (IC50) in experiment [10] of 15000 nM.
With `COc1ccc2ncc(F)c(CC[C@@]3(O)CO[C@@H]4[C@@H](NCc5ccc6c(c5)OCCO6)CO[C@@H]43)c2n1`, the minimal inhibitory concentration (MIC) with Staphylococcus aureus [1] is 0.5 µg/mL (≈ 1 µM); in the experiment with Staphylococcus aureus [2] it was 1 µg/mL (≈ 2.01 µM); with Staphylococcus aureus [3], 1 µg/mL (≈ 2.01 µM); in the experiment on Staphylococcus aureus [6] it was 1 µg/mL (≈ 2.01 µM); in the experiment with Staphylococcus aureus [7], 4 µg/mL (≈ 8.04 µM). For the same compound, the IC50 in experiment [4] (read-out: IC50) stood at 2600 nM; in experiment [10] it was 20000 nM; in [9], 200 nM. In addition, in the experiment with Staphylococcus aureus [5], the Ratio IC50 was 13. Further, the Ratio in the experiment on Staphylococcus aureus [8] is 4.
For `COc1ccc2ncc(F)c(CC[C@]3(O)CC[C@H](NCc4ccc5c(c4)OCCO5)CC3)c2n1`, in experiment [10], the IC50 stood at 2300 nM.
